From ChEMBL document CHEMBL1154129, “Cytotoxic polyketides from a marine-derived fungus Aspergillus glaucus” (J Nat Prod, 2008)
Calls of active or inactive are those of the source. The calls are words filed in the database; no cut-off is given here.

Tests used:
Assay type in all cases: functional, cell-based
HL-60 [1] = assay: Cytotoxicity against human HL60 cells after 72 hrs by MTT assay; conditions: HL-60, 72 h
Procedure, shortened: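 HL60 grown in RPMI-1640 with 10% FBS at 37 °C, 5% CO2. Seeded at 5 × 10^4 cells/mL, allowed 24 h, then given compounds in MeOH (2 µL per well) at several concentrations for 72 h. MTT (5 mg/mL stock) added for 4 h, formazan dissolved in DMSO, absorbance read at 540 nm. IC50 taken from the linear portion of log dose–response curves.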

A549 [2] = assay: Cytotoxicity against human A549 cells after 24 hrs by SRB assay; conditions: A549, 24 h
Procedure, shortened: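 A-549 cells plated at 2 × 10^5 cells/mL, then compounds added in MeOH (2 µL per well) at several concentrations for 24 h. Cells fixed with 12% trichloroacetic acid, stained with 0.4% SRB, absorbance read at 515 nm. IC50 taken from the linear portion of log dose–response curves.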

HL-60 [3] = assay: Cytotoxicity against human HL60 cells at 100 uM after 72 hrs by MTT assay
A549 [4] = assay: Cytotoxicity against human A549 cells at 100 uM after 24 hrs by SRB assay

Row | SMILES | IC50 (HL-60 [1]) | IC50 (A549 [2]) | Activity (HL-60 [3]) | Activity (A549 [4])
1 | COc1cc(O)c2c(c1)[C@@H]([C@H]1c3cc(C)cc(O)c3C(=O)c3c(O)cc(O)cc31)c1cc(C)cc(O)c1C2=O (relative stereo) | 7.8 µM | 9.2 µM |  | 
2 | COc1cc(O[C@H]2O[C@H](CO)[C@@H](O)[C@H]2O)cc2cc(C)cc(O)c12 |  |  | inactive | inactive
3 | COc1cc(O[C@H]2O[C@H](CO)[C@@H](O)[C@H]2O)cc2cc(C)c(C(C)=O)c(O)c12 |  |  | inactive | inactive
4 | COc1cc(O)cc2c1C(=O)c1c(O)cc(C)c3oc(=O)c(C(=O)c4c(C)cc(O)cc4O)c-2c13 [ASPERGIOLIDE B] | 0.51 µM | 0.24 µM |  | 
5 | COc1cc(O[C@H]2O[C@H](CO)[C@@H](O)[C@H]2O)cc2cccc(O)c12 |  |  | inactive | inactive
6 | COc1cc(O)cc2c1C(=O)c1c(cc(C)c(C(=O)OC[C@H](O)CO)c1O)C2=O |  |  | inactive | inactive
7 | COc1cc(O)c2c(c1)[C@H]([C@H]1c3cc(C)cc(O)c3C(=O)c3c(O)cc(O)cc31)c1cc(C)cc(O)c1C2=O (relative stereo) | 44 µM | 14.2 µM |  | 
8 | COc1cc(O)cc2cc3c(c(O)c12)C(=O)C[C@@H](C)[C@@H]3O |  |  | inactive | inactive
